Laboratory results published in ChEMBL document CHEMBL1140055, “Mixed-lineage kinase 1 and mixed-lineage kinase 3 subtype-selective dihydronaphthyl[3,4-a]pyrrolo[3,4-c]carbazole-5-ones: optimization, mixed-lineage kinase 1 crystallography, and oral in vivo activity in 1-methyl-4-phenyltetrahydropyridine models” (J Med Chem, 2008).
Values belong to the compound of their own block, whether it stands above or below them. The source made the active and inactive calls. The rule behind the calls is not given here.

Legend:
[1] = target: T1, Mitogen-activated protein kinase kinase kinase 9 (Homo sapiens, UniProt P80192); experiment: Inhibition of GST-fused human MLK1 at 1 uM
Outline: (§1)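 Baculovirus-expressed GST fusions of human MLK1 or MLK3 kinase domain (50 ng MLK1, 100 ng MLK3), myelin basic protein substrate at 500 µg/mL.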
Target sequence in this assay (P80192 whole entry, looked up, the tested form may be a part): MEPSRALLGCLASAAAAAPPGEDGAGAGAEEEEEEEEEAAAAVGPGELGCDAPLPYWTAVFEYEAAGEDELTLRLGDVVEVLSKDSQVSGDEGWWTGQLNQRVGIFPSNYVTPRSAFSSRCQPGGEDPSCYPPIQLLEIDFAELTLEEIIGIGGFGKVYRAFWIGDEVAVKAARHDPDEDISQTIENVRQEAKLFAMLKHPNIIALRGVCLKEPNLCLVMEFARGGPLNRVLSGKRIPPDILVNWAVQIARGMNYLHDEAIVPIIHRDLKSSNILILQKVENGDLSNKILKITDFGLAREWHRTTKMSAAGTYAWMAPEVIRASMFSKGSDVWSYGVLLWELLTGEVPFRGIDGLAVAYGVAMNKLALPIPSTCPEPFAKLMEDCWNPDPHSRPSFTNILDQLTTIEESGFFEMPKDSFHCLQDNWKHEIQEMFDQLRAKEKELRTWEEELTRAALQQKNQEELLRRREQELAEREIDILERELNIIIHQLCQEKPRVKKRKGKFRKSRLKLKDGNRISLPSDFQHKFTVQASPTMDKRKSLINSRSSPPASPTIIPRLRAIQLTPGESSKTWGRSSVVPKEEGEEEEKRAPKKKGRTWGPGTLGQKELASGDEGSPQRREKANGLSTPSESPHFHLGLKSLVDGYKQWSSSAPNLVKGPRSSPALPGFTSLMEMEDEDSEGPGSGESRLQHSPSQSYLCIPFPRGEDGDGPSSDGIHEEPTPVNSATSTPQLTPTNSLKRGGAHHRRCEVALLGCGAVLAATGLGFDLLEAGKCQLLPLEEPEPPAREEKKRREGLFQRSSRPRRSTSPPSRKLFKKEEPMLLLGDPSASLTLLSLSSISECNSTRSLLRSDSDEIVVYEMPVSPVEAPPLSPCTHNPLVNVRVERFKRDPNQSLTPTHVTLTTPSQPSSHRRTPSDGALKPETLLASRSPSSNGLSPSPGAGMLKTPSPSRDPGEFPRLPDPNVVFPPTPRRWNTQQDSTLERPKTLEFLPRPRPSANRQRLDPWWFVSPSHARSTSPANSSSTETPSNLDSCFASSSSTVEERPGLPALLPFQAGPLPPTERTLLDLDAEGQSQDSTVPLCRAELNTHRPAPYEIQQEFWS

[2] = target: T2, Mitogen-activated protein kinase kinase kinase 11 (Homo sapiens, UniProt Q16584); experiment: Inhibition of GST-fused human MLK3 at 1 uM; outline: as §1
Target sequence in this assay (Q16584 whole entry, looked up, the tested form may be a part): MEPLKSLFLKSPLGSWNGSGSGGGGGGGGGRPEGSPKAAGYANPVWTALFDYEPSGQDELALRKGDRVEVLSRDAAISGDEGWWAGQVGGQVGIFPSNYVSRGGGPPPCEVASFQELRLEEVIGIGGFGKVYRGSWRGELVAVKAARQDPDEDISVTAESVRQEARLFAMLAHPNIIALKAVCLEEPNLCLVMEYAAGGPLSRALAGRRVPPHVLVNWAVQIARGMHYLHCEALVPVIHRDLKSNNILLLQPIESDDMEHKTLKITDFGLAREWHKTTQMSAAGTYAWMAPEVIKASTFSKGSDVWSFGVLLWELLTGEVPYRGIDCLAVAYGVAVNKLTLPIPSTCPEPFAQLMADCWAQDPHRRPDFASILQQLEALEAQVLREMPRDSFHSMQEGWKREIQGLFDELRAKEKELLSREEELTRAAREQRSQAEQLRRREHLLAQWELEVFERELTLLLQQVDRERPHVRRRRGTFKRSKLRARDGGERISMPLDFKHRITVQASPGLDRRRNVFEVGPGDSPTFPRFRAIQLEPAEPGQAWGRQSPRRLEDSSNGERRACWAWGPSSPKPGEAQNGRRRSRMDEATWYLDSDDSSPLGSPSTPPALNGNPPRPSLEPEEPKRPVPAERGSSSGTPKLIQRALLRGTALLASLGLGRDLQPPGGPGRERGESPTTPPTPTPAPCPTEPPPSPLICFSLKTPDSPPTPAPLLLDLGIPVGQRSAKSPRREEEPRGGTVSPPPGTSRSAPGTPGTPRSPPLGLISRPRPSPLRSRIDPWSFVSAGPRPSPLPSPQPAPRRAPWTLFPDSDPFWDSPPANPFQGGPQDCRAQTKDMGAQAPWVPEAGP

[3] = target: Fibroblast growth factor receptor 1 (Homo sapiens, UniProt P11362); experiment: Inhibition of human FGFR1 expressed in baculovirus insect cell system
[4] = target: Mitogen-activated protein kinase 14 (Homo sapiens, UniProt Q16539); experiment: Inhibition of human P38alpha expressed in baculovirus insect cell system
[5] = Inhibition of human IRK expressed in baculovirus insect cell system
[6] = target: Cyclin-dependent kinase; experiment: Inhibition of human CDK expressed in baculovirus insect cell system
[7] = target: Serine/threonine-protein kinase Chk1/2 (Homo sapiens, UniProt O96017+O14757); experiment: Inhibition of human CHK1/2 expressed in baculovirus insect cell system
[8] = target: Tyrosine-protein kinase Fyn (Homo sapiens, UniProt P06241); experiment: Inhibition of human Fyn kinase expressed in baculovirus insect cell system
[9] = Half life in Sprague-Dawley rat at 1 mg/kg, iv; assay type: ADME, organism-based; set-up: dose 1 mg/kg, route intravenous; conditions: in vivo
Outline: (§2)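 Rat PK: iv dose into lateral tail vein in 3% DMSO/30% solutol/67% PBS; oral gavage in 50% Tween 80/40% propylene carbonate/10% propylene glycol, rats fasted overnight before oral dosing. Serial tail-vein blood at seven times over 6 h into heparinized tubes. Plasma protein-precipitated with acetonitrile, analysed with internal standard by LC-MS/MS. Bioavailability from iv versus po AUCs.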

[10] = AUC in Sprague-Dawley rat at 1 mg/kg, iv; assay type: ADME, organism-based; set-up: dose 1 mg/kg, route intravenous; conditions: plasma
Outline: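 Single intravenous dose into the lateral tail vein in 3% DMSO, 30% solutol and 67% phosphate-buffered saline. Serial heparinized blood samples were taken from the lateral tail vein at seven times over 6 h. Plasma was separated by centrifugation, deproteinized with acetonitrile and analysed for drug against an internal standard by LC-MS/MS.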

[11] = Volume of distribution in Sprague-Dawley rat at 1 mg/kg, iv; assay type: ADME, organism-based; set-up: dose 1 mg/kg, route intravenous; conditions: in vivo; outline: as §2
[12] = Clearance in Sprague-Dawley rat at 1 mg/kg, iv; assay type: ADME, organism-based; set-up: dose 1 mg/kg, route intravenous; conditions: in vivo; outline: as §2
[13] = AUC in Sprague-Dawley rat at 5 mg/kg, po; assay type: ADME, organism-based; set-up: dose 5 mg/kg, route oral; conditions: plasma
Outline: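 Rats were fasted overnight, then dosed by oral gavage in 50% Tween 80, 40% propylene carbonate and 10% propylene glycol. Serial heparinized blood samples were taken from the lateral tail vein at seven times over 6 h. Plasma was deproteinized with acetonitrile and analysed for drug against an internal standard by LC-MS/MS.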

[14] = Cmax in Sprague-Dawley rat at 5 mg/kg, po; assay type: ADME, organism-based; set-up: dose 5 mg/kg, route oral; conditions: in vivo; outline: as §2
[15] = Half life in Sprague-Dawley rat at 5 mg/kg, po; assay type: ADME, organism-based; set-up: dose 5 mg/kg, route oral; conditions: in vivo; outline: as §2
[16] = Oral bioavailability in Sprague-Dawley rat at 5 mg/kg; assay type: ADME, organism-based; conditions: in vivo; outline: as §2
[17] = Metabolic stability in rat liver S9 fraction after 2 hrs in presence of NADPH; assay type: ADME, subcellular; conditions: read-out: Stability
Outline: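 Incubated 2 h in rat liver S9 preparation with NADPH; percent parent remaining reported.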

[18] = system: SH-SY5Y; experiment: Neuroprotective activity against human SH-SY5Y cells assessed as inhibition of MPP+-induced cell death; assay type: functional, cell-based
[19] = system: Mus musculus; experiment: Inhibition of MPTP-induced increase in pMKK4 levels in mouse at 6.7 mg/kg, po administered 2 hrs before MPTP challenge followed by 40 mg/kg, sc 2 hrs after MPTP challenge; assay type: functional; set-up: Activity: scale not given: the % may be the effect or the level left
Outline: (§3)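 Mice dosed orally at 6.7 mg/kg 2 h before and 2 h after MPTP (40 mg/kg sc). Substantia nigra dissected 2 h after second dose; pMKK4 measured by immunoblot against treated and control groups. Plasma drug levels taken 2 h after dosing (4 h post-MPTP).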

[20] = Plasma concentration in mouse at 6.7 mg/kg, po administered 2 hrs before MPTP challenge followed by 40 mg/kg, sc 2 hrs after MPTP challenge; assay type: ADME, organism-based; conditions: other: po followed by sc; outline: as §3
[21] = system: Mus musculus; experiment: Neuroprotective activity against MPTP-induced loss of striatal dopamine markers in po dosed mouse administered twice daily; assay type: functional, organism-based
Outline: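 Mouse MPTP neurotoxicity: low dose 20 mg/kg sc, assessing striatal DA terminals by GBR-12935 binding; high dose 40 mg/kg sc, assessing striatal DA markers and substantia nigra cell bodies by TH immunoreactivity. Test compounds given orally, q.d. or b.i.d.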

[22] = target: T1, Mitogen-activated protein kinase kinase kinase 9; experiment: Inhibition of GST-fused human MLK1 expressed in CHO cells assessed as MKK4 phosphorylation; assay type: cell-based
Outline: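 CHO cells transfected with MLK1 plus dominant-negative MKK4 cDNA; phospho-MKK4 quantified by ELISA; IC50 derived.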
Target sequence in this assay (P80192 whole entry, the tested form may be a part): as the sequence (P80192 whole entry, looked up, the tested form may be a part) above

[23] = target: Mitogen-activated protein kinase kinase kinase 10 (Homo sapiens, UniProt Q02779); experiment: Inhibition of human MLK2 expressed in baculovirus insect cell system
Outline: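 GST fusions of human MLK kinase domains from baculovirus (50 ng MLK1_KD, 150 ng MLK2_KD/LZ, 100 ng MLK3_KD), substrate 500 µg/mL myelin basic protein. Buffer 20 mM Hepes pH 7.2, 5 mM EGTA, 15 mM MgCl2, 1 mM DTT, 25 mM β-glycerophosphate, 0.1% BSA, 2% DMSO. […] 15 min at 37 °C, TCA precipitation, scintillation counting. IC50 by variable-slope sigmoidal fit, average of duplicates within 20%.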

[24] = target: High affinity nerve growth factor receptor (Homo sapiens, UniProt P04629); experiment: Inhibition of human TrkA expressed in baculovirus insect cell system
[25] = target: c-Jun N-terminal kinase, JNK (Homo sapiens, UniProt P45983+P53779+P45984); experiment: Inhibition of human JNK expressed in baculovirus insect cell system
[26] = target: T3, Dual specificity mitogen-activated protein kinase kinase 4 (Homo sapiens, UniProt P45985); experiment: Inhibition of human MKK4/7 expressed in baculovirus insect cell system
T3 sequence (P45985 whole entry): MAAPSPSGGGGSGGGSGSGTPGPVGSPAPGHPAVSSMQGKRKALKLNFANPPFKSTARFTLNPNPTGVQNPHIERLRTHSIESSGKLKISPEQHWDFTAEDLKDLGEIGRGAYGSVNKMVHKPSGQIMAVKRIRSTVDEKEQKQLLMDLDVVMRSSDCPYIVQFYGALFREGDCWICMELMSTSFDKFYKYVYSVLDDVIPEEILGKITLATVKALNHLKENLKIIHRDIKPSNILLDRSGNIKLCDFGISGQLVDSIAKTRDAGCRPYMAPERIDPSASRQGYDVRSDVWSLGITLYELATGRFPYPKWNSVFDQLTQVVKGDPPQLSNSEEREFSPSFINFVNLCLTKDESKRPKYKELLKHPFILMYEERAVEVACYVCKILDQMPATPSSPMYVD

[27] = target: Protein kinase C (PKC); experiment: Inhibition of human PKC expressed in baculovirus insect cell system
[28] = target: Vascular endothelial growth factor receptor 1 (Homo sapiens, UniProt P17948); experiment: Inhibition of human VEGFR1 expressed in baculovirus insect cell system
[29] = target: Vascular endothelial growth factor receptor 2 (Homo sapiens, UniProt P35968); experiment: Inhibition of human VEGFR2 expressed in baculovirus insect cell system
[30] = target: Vascular endothelial growth factor receptor 3 (Homo sapiens, UniProt P35916); experiment: Inhibition of human VEGFR3 expressed in baculovirus insect cell system
[31] = target: T1, Mitogen-activated protein kinase kinase kinase 9; experiment: Inhibition of GST-fused human MLK1
Outline: (§4)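 GST fusions of human MLK kinase domains from baculovirus (50 ng MLK1_KD, 150 ng MLK2_KD/LZ, 100 ng MLK3_KD), substrate 500 µg/mL myelin basic protein. Buffer 20 mM Hepes pH 7.2, 5 mM EGTA, 15 mM MgCl2, 1 mM DTT, 25 mM β-glycerophosphate, 0.1% BSA, 2% DMSO.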
Target sequence in this assay (P80192 whole entry, the tested form may be a part): as the sequence (P80192 whole entry, looked up, the tested form may be a part) above

[32] = target: T2, Mitogen-activated protein kinase kinase kinase 11; experiment: Inhibition of GST-fused human MLK3; outline: as §4
Target sequence in this assay (Q16584 whole entry, the tested form may be a part): as the sequence (Q16584 whole entry, looked up, the tested form may be a part) above

Chain of Vascular endothelial growth factor receptor 1 (P17948 whole entry): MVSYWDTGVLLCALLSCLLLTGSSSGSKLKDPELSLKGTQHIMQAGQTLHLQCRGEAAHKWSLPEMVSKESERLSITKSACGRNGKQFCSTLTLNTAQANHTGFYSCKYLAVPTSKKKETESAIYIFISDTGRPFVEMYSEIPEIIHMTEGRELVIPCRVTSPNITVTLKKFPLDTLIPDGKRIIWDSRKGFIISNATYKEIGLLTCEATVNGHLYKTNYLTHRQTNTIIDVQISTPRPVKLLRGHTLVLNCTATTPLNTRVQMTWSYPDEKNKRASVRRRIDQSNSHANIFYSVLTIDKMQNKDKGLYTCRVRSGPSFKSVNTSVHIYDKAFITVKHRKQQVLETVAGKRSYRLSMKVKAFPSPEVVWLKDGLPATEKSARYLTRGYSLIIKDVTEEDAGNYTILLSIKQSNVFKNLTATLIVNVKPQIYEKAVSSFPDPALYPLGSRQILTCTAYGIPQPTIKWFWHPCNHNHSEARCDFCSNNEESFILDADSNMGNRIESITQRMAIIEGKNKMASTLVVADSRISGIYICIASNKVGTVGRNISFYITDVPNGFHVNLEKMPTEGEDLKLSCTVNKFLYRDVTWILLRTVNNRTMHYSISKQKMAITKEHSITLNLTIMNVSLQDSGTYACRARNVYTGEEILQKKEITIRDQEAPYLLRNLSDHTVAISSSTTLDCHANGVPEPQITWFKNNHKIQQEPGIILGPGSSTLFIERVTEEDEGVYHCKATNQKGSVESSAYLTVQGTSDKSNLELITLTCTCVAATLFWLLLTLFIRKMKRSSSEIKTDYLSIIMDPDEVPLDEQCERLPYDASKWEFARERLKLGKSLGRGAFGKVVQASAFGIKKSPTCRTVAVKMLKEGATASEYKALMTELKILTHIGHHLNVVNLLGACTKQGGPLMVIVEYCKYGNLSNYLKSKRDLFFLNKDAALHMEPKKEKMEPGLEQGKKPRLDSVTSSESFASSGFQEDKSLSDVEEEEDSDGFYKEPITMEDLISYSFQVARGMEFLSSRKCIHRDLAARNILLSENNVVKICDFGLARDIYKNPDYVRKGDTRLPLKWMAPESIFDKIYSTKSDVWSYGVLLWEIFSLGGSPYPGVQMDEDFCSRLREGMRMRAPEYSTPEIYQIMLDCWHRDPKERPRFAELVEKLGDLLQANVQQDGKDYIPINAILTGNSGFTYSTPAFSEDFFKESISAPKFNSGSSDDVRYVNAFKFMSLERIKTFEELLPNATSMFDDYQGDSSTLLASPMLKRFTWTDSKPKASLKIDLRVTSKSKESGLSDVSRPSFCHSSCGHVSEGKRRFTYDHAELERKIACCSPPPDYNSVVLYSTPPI
Chain of High affinity nerve growth factor receptor (P04629 whole entry): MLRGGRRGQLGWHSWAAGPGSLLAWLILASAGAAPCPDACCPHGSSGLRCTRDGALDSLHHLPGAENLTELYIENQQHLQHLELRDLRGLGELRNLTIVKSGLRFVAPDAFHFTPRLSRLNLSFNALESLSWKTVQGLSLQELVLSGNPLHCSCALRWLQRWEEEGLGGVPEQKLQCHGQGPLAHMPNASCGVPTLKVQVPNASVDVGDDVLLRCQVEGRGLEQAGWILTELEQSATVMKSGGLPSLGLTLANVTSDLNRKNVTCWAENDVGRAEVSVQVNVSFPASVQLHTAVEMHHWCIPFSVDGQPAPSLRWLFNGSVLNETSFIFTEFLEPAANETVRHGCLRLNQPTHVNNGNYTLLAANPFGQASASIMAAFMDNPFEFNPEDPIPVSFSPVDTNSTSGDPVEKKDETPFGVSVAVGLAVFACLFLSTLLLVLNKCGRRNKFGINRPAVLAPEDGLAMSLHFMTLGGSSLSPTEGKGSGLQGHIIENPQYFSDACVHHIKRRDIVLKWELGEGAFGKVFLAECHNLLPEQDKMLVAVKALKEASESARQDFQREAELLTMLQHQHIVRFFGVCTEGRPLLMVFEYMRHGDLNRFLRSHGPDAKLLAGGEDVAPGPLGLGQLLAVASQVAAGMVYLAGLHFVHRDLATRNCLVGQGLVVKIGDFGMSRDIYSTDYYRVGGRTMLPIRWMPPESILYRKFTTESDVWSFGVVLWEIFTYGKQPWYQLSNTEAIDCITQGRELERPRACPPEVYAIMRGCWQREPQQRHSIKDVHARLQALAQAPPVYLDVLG
Chain of Tyrosine-protein kinase Fyn (P06241 whole entry): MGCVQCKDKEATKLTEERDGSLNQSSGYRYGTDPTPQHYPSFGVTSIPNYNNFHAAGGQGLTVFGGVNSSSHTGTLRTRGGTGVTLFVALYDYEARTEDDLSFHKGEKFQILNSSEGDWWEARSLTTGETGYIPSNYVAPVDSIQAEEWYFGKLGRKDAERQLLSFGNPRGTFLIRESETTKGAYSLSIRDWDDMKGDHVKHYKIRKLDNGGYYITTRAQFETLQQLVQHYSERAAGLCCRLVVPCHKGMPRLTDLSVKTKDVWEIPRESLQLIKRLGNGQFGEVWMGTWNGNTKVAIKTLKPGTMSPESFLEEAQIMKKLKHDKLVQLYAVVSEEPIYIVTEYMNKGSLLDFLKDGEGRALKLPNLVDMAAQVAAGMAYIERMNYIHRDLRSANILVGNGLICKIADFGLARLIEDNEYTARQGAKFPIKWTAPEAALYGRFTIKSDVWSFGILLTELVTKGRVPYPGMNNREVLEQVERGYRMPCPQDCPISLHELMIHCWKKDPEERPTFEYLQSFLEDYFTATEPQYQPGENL

Structure (SMILES): O=C1NCc2c1c1c(c3[nH]c4ccccc4c23)CCc2cc(O)ccc2-1
inhibition [1]: 9%
inhibition [2]: 0%

Structure (SMILES): O=C1NCc2c1c1c(c3c2c2ccccc2n3CCO)CCc2cc(OCc3ccccn3)ccc2-1
inhibition [1]: 36%
inhibition [2]: 30%

Structure (SMILES): O=C1NCc2c1c1c(c3c2c2ccccc2n3CCO)CCc2cc(OCC3CC3)ccc2-1
inhibition [1]: 30%
inhibition [2]: 32%

Second part, led by results:

inhibition [1]: 52%
inhibition [2]: 40%
Structure (SMILES): COCCOc1ccc2c(c1)CCc1c-2c2c(c3c4ccccc4n(CCO)c13)CNC2=O

IC50 [3]: > 10000 nM
IC50 [4]: > 10000 nM
IC50 [6]: > 10000 nM
IC50 [7]: > 10000 nM
IC50 [8]: 1190 nM
half-life [9]: 48 min
AUC [10]: 579 ng·h/mL
Vd [11]: 2 L/kg
clearance [12]: 28 mL/min/kg
AUC [13]: 1070 ng·h/mL
Cmax [14]: 339 ng/mL
half-life [15]: 66 min
bioavailability [16]: 37%
remaining at 2 h [17]: 44%
concentration at 2 h [20]: 580 nM
IC50 [22]: 33 nM
IC50 [23]: 1860 nM
IC50 [24]: 1050 nM
IC50 [25]: > 30000 nM
IC50 [26]: > 3000 nM
IC50 [27]: > 6000 nM
IC50 [28]: > 10000 nM
IC50 [29]: 3380 nM
IC50 [30]: 2460 nM
IC50 [31]: 26 nM
IC50 [32]: 65 nM
Structure (SMILES): CC(C)Oc1ccc2c(c1)CCc1c-2c2c(c3c4ccccc4n(CCO)c13)CNC2=O
IC50 [5]: > 10000 nM
IC50 [18]: 43 nM
Activity [19]: 64%
Activity [21]: Active
